Data published in ChEMBL document CHEMBL4196022, “Alkynyl-containing phenylthiazoles: Systemically active antibacterial agents effective against methicillin-resistant Staphylococcus aureus (MRSA)” (Eur J Med Chem, 2018).
In brackets after ≈: the same amount, converted by molar mass. Activity calls are given as the source filed them. The rule behind the calls is not given here.

Columns and labels:
Staphylococcus aureus [1] = assay: Antibacterial activity against methicillin-resistant Staphylococcus aureus NRS107 after 20 hrs by broth microdilution assay; assay type: functional; details: NRS107, 20 h
Procedure, shortened: (§1)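 Broth microdilution per CLSI in cation-adjusted Mueller Hinton broth. Compounds serially diluted, in triplicate. Incubation at 37 °C for at least 20 hours. MIC taken as the lowest concentration with no visible bacterial growth.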

Staphylococcus aureus [2] = assay: Antibacterial activity against methicillin-resistant Staphylococcus aureus USA300 after 20 hrs by broth microdilution assay; assay type: functional; details: USA300, 20 h; procedure, shortened: as §1
Staphylococcus aureus [3] = assay: Bactericidal activity against methicillin-resistant Staphylococcus aureus USA300 up to 18 hrs by broth microdilution assay; assay type: functional; details: USA300, 18 h, read-out: MBC99.9
Staphylococcus aureus [4] = assay: Bactericidal activity against methicillin-resistant Staphylococcus aureus NRS107 up to 18 hrs by broth microdilution assay; assay type: functional; details: NRS107, 18 h, read-out: MBC99.9
Staphylococcus aureus [5] = assay: Antibacterial activity against methicillin-resistant Staphylococcus aureus NRS119 after 20 hrs by broth microdilution assay; assay type: functional; details: NRS119, 20 h; procedure, shortened: as §1
Staphylococcus aureus [6] = assay: Bactericidal activity against methicillin-resistant Staphylococcus aureus NRS119 up to 18 hrs by broth microdilution assay; assay type: functional; details: NRS119, 18 h, read-out: MBC99.9
Staphylococcus aureus [7] = assay: Antibacterial activity against methicillin-resistant Staphylococcus aureus NRS123 (USA400) after 20 hrs by broth microdilution assay; assay type: functional; procedure, shortened: as §1
Staphylococcus aureus [8] = assay: Bactericidal activity against methicillin resistant Staphylococcus aureus NRS123 (USA400) up to 18 hrs by broth microdilution assay; assay type: functional; details: read-out: MBC99.9
Staphylococcus aureus [9] = assay: Antibacterial activity against vancomycin-resistant Staphylococcus aureus VRS10 after 20 hrs by broth microdilution assay; assay type: functional; details: VRS10, 20 h; procedure, shortened: as §1
Staphylococcus aureus [10] = assay: Bactericidal activity against methicillin resistant vancomycin-resistant Staphylococcus aureus VRS10 up to 18 hrs by broth microdilution assay; assay type: functional; details: VRS10, 18 h, read-out: MBC99.9
Staphylococcus aureus [11] = assay: Antibacterial activity against vancomycin-resistant Staphylococcus aureus VRS11a after 20 hrs by broth microdilution assay; assay type: functional; procedure, shortened: as §1
Staphylococcus aureus [12] = assay: Bactericidal activity against methicillin resistant vancomycin-resistant Staphylococcus aureus VRS11a up to 18 hrs by broth microdilution assay; assay type: functional; details: read-out: MBC99.9
Staphylococcus aureus [13] = assay: Antibacterial activity against vancomycin-resistant Staphylococcus aureus VRS12 after 20 hrs by broth microdilution assay; assay type: functional; details: VRS12, 20 h; procedure, shortened: as §1
Staphylococcus aureus [14] = assay: Bactericidal activity against methicillin resistant vancomycin-resistant Staphylococcus aureus VRS12 up to 18 hrs by broth microdilution assay; assay type: functional; details: VRS12, 18 h, read-out: MBC99.9
Procedure, shortened: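 MBC set up from the MIC plates. Aliquots from wells with no growth spotted onto tryptic soy agar and incubated at 37 °C for at least 18 hours. MBC taken as the lowest concentration giving 99.9% inhibition of bacterial growth.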

Staphylococcus aureus [15] = assay: Potency index, ratio of vancomycin MIC to compound MIC for antibacterial activity against vancomycin-resistant Staphylococcus aureus VRS10; assay type: functional
Staphylococcus aureus [16] = assay: Potency index, ratio of vancomycin MIC to compound MIC for antibacterial activity against vancomycin-resistant Staphylococcus aureus VRS11a; assay type: functional
Staphylococcus aureus [17] = assay: Potency index, ratio of vancomycin MIC to compound MIC for antibacterial activity against vancomycin-resistant Staphylococcus aureus VRS12; assay type: functional
Staphylococcus aureus [18] = assay: Ratio of MBC to MIC for methicillin-resistant Staphylococcus aureus USA300; assay type: functional
Procedure, shortened: (§2)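 MBC/MIC ratio. […] MBC by plating no-growth wells onto tryptic soy agar at 37 °C for at least 18 h; taken as the concentration giving 99.9% growth inhibition.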

Staphylococcus aureus [19] = assay: Ratio of MBC to MIC for methicillin-resistant Staphylococcus aureus NRS107; assay type: functional; procedure, shortened: as §2
Staphylococcus aureus [20] = assay: Ratio of MBC to MIC for methicillin-resistant Staphylococcus aureus NRS119; assay type: functional; procedure, shortened: as §2
Staphylococcus aureus [21] = assay: Ratio of MBC to MIC for methicillin-resistant Staphylococcus aureus NRS123 (USA400); assay type: functional; procedure, shortened: as §2
Staphylococcus aureus [22] = assay: Ratio of MBC to MIC for vancomycin-resistant Staphylococcus aureus VRS10; assay type: functional; procedure, shortened: as §2
Staphylococcus aureus [23] = assay: Ratio of MBC to MIC for vancomycin-resistant Staphylococcus aureus VRS11a; assay type: functional; procedure, shortened: as §2
Staphylococcus aureus [24] = assay: Ratio of MBC to MIC for vancomycin-resistant Staphylococcus aureus VRS12; assay type: functional; procedure, shortened: as §2
Staphylococcus aureus [25] = assay: Bactericidal activity against methicillin-resistant Staphylococcus aureus NRS123 (USA400) assessed as reduction in bacterial load at 4 times MIC after 8 hrs by time kill assay relative to control; assay type: functional
J774 [26] = assay: Cytotoxicity against mouse J774 cells assessed as reduction in cell viability up to 8 ug/ml after 24 hrs by MTS assay; assay type: cell-based; details: j774, 24 h
Procedure, shortened: (§3)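 J774 murine macrophages were grown in DMEM with 10% FBS at 37 °C, 5% CO2. Compounds were tested at 8, 16 and 32 μg/mL in triplicate for 24 h, with a DMSO-matched control. MTS was added for 4 h and absorbance read at 490 nm. Viability is given as % of DMSO control (mean ± SD); Student t-test with Holm-Sidak test.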

Staphylococcus aureus [27] = assay: Antibacterial activity against methicillin-resistant Staphylococcus aureus NRS123 (USA400) infected in mouse J774 cells at 8 ug/ml after 24 hrs; assay type: functional, organism-based
Procedure, shortened: (§4)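 J774 macrophages grown in DMEM with 10% FBS at 37 °C, 5% CO2. Infected with USA400 at MOI ~100:1 for 1 h, then washed with gentamicin 50 μg/mL. Treated in triplicate wells for 24 h, washed with gentamicin again and lysed with 0.1% Triton X-100. Lysate plated on tryptic soy agar for 18–22 h; CFU/mL counted.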

HRT-18 cell line = assay: Cytotoxicity against human HRT18 cells assessed as reduction in cell viability up to 32 ug/ml after 2 hrs by MTS assay; assay type: cell-based; details: hrt-18, 2 h
[28] = Selectivity index, ratio of toxic concentration for human HRT18 cells to MIC for methicillin-resistant Staphylococcus aureus; assay type: toxicity; details: read-out: Selectivity Index
Staphylococcus aureus [29] = assay: Inhibition of UPPS/UPPP in vancomycin-resistant Staphylococcus aureus VRS10 assessed as potentiation of vancomycin-induced antibacterial activity by measuring fold reduction in vancomycin MIC at 0.5 times MIC preincubated for 30 mins followed by vancomycin addition measured after 20 to 22 hrs by broth microdilution assay relative to control
Procedure, shortened: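 VRS10 suspension pre-exposed to compound at ½ × MIC for 30 min at room temperature. […] Incubation at 37 °C for 20–22 h before the MIC was read; untreated bacteria served as control.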

Staphylococcus aureus [30] = assay: Bactericidal activity against methicillin-resistant Staphylococcus aureus USA300 assessed as reduction in bacterial load at 4 times MIC after 4 hrs by time kill assay relative to control; assay type: functional
Staphylococcus aureus [31] = assay: Bactericidal activity against methicillin-resistant Staphylococcus aureus USA300 assessed as reduction in bacterial load at 4 times MIC after 12 hrs by time kill assay relative to control; assay type: functional
Staphylococcus aureus [32] = assay: Bactericidal activity against methicillin-resistant Staphylococcus aureus USA300 assessed as reduction in bacterial load at 4 times MIC after 24 hrs by time kill assay relative to control; assay type: functional
J774 [33] = assay: Cytotoxicity against mouse J774 cells assessed as reduction in cell viability up to 16 ug/ml after 24 hrs by MTS assay; assay type: cell-based; details: j774, 24 h; procedure, shortened: as §3
Staphylococcus aureus [34] = assay: Antibacterial activity against methicillin-resistant Staphylococcus aureus NRS123 (USA400) infected in mouse J774 cells at 16 ug/ml after 24 hrs; assay type: functional, organism-based; procedure, shortened: as §4
[35] = human, microsomes, 1 h, 0.1 µM

Row | SMILES | MIC (Staphylococcus aureus [1]) | MIC (Staphylococcus aureus [2]) | MBC (Staphylococcus aureus [3]) | MBC (Staphylococcus aureus [4]) | MIC (Staphylococcus aureus [5]) | MBC (Staphylococcus aureus [6]) | MIC (Staphylococcus aureus [7]) | MBC (Staphylococcus aureus [8]) | MIC (Staphylococcus aureus [9]) | MBC (Staphylococcus aureus [10]) | MIC (Staphylococcus aureus [11]) | MBC (Staphylococcus aureus [12]) | MIC (Staphylococcus aureus [13]) | MBC (Staphylococcus aureus [14]) | Ratio (Staphylococcus aureus [15]) | Ratio (Staphylococcus aureus [16]) | Ratio (Staphylococcus aureus [17]) | Ratio (Staphylococcus aureus [18]) | Ratio (Staphylococcus aureus [19]) | Ratio (Staphylococcus aureus [20]) | also measured
1 | C/C(=N\NC(=N)N)c1sc(-c2ccc(C#CC3CCCC3)cc2)nc1C | 2 µg/mL (≈ 5.47 µM) | 2 µg/mL (≈ 5.47 µM) | 4 µg/mL (≈ 10.9 µM) | 2 µg/mL (≈ 5.47 µM) | 1 µg/mL (≈ 2.74 µM) | 2 µg/mL (≈ 5.47 µM) | 2 µg/mL (≈ 5.47 µM) | 2 µg/mL (≈ 5.47 µM) | 2 µg/mL (≈ 5.47 µM) | 2 µg/mL (≈ 5.47 µM) | 1 µg/mL (≈ 2.74 µM) | 4 µg/mL (≈ 10.9 µM) | 2 µg/mL (≈ 5.47 µM) | 2 µg/mL (≈ 5.47 µM) | >100 | >100 | 8 | <=3 | <=3 | <=3 | Ratio (Staphylococcus aureus [21]): <=3; Ratio (Staphylococcus aureus [22]): <=3; Ratio (Staphylococcus aureus [23]; read-out: Ratio): 4; Ratio (Staphylococcus aureus [24]): <=3; Activity (Staphylococcus aureus [25]): 3 deltalog10CFU/ml; Activity (J774 [26]): Non-Toxic; Activity (Staphylococcus aureus [27]): inactive; Activity (HRT-18 cell line): Non-Toxic; selectivity ratio [28]: 7 to 31; fold change (FC) (Staphylococcus aureus [29]): 512
2 | C/C(=N\NC(=N)N)c1sc(-c2ccc(C#CC3CCCCC3)cc2)nc1C | 16 µg/mL (≈ 42.2 µM) | 2 µg/mL (≈ 5.27 µM) | 4 µg/mL (≈ 10.5 µM) | 16 µg/mL (≈ 42.2 µM) | 4 µg/mL (≈ 10.5 µM) | 4 µg/mL (≈ 10.5 µM) | 2 µg/mL (≈ 5.27 µM) | 2 µg/mL (≈ 5.27 µM) | 2 µg/mL (≈ 5.27 µM) | 2 µg/mL (≈ 5.27 µM) | 1 µg/mL (≈ 2.63 µM) | 2 µg/mL (≈ 5.27 µM) | 2 µg/mL (≈ 5.27 µM) | 2 µg/mL (≈ 5.27 µM) | >100 | >100 | 8 | <=3 | <=3 | <=3 | Ratio (Staphylococcus aureus [21]): <=3; Ratio (Staphylococcus aureus [22]): <=3; Ratio (Staphylococcus aureus [23]): <=3; Ratio (Staphylococcus aureus [24]): <=3; Activity (Staphylococcus aureus [30]): 1.9 deltalog10CFU/ml; Activity (Staphylococcus aureus [31]): 2.8 deltalog10CFU/ml; Activity (Staphylococcus aureus [32]): 4.3 deltalog10CFU/ml; Activity (J774 [33]): Non-Toxic; Activity (Staphylococcus aureus [34]): inactive; Activity (HRT-18 cell line): Non-Toxic; selectivity ratio [28]: 7 to 31
3 | C/C(=N\NC1=NCCN1)c1sc(-c2ccc(C#CC3CC3)cc2)nc1C | – | 8 µg/mL (≈ 22 µM) | 16 µg/mL (≈ 44 µM) | – | – | – | – | – | – | – | – | – | – | – | – | – | – | – | – | – | CLH [35]: < 115.5 µL/min/mg
